Columns and labels:
[1] = biological target: Kappa-type opioid receptor (Cavia porcellus) (UniProt P41144); test: (§1) Antagonist potency at a concentration of 100 nM; assay type: functional
In short: (§2)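 Electrically stimulated guinea pig ileal longitudinal muscle (ethylketazocine, morphine) and mouse vas deferens (DADLE). Antagonist 100 nM preincubated 15 min before standard agonist testing. IC50 ratio = agonist IC50 with antagonist divided by control agonist IC50 in the same preparation. For the kappa line, Ke = [antagonist]/(IC50 ratio − 1).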

[2] = biological target: Kappa-type opioid receptor (Cavia porcellus) (UniProt P41144); test: (§3) Selectivity ratio of kappa opioid receptor to that of mu opioid receptor
[3] = biological target: Mu-type opioid receptor (Cavia porcellus) (UniProt P97266); test: (§4) Inhibitory concentration was tested on electrically stimulated guinea pig ileal longitudinal muscle using Morphine as mu opioid receptor agonist at 100 nM of the compound; assay type: functional; in short: as §2
Mu-type opioid receptor (Cavia porcellus), sequence (P97266 whole entry): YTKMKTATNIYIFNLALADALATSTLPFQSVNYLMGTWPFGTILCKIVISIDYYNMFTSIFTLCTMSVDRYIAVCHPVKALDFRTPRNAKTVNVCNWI

[4] = biological target: Delta-type opioid receptor (Mus musculus) (UniProt P32300); test: (§5) Inhibitory concentration was tested on electrically stimulated mouse vas deferens using DADLE as delta opioid receptor agonist at 100 nM of the compound; assay type: functional; in short: as §2
Delta-type opioid receptor (Mus musculus), sequence (P32300 whole entry): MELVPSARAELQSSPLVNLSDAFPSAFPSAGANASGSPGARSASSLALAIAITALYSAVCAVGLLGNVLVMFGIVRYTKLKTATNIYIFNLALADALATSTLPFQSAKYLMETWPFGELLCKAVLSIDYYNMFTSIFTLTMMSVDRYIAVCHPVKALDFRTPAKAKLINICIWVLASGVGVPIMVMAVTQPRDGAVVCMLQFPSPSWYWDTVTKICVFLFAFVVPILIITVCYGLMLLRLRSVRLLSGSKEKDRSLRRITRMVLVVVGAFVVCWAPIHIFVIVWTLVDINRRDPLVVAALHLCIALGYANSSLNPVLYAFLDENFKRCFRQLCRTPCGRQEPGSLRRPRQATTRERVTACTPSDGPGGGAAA

[5] = biological target: Kappa-type opioid receptor (Cavia porcellus) (UniProt P41144); test: (§6) Selectivity ratio of kappa opioid receptor to that of delta opioid receptor
[6] = biological target: Kappa-type opioid receptor (Cavia porcellus) (UniProt P41144); test: (§7) Inhibitory concentration was tested on electrically stimulated guinea pig ileal longitudinal muscle using ethylketazocine as kappa opioid receptor agonist at 100 nM of the compound; assay type: functional; in short: as §2
[7] = as §1; assay type: functional; in short: as §2
[8] = biological target: T1, Opioid receptors; mu & kappa (Homo sapiens) (UniProt P41145+P35372); test: Selectivity ratio of mu opioid receptor to that of kappa opioid receptor; assay type: protein assay
T1 sequence (P35372 whole entry, looked up): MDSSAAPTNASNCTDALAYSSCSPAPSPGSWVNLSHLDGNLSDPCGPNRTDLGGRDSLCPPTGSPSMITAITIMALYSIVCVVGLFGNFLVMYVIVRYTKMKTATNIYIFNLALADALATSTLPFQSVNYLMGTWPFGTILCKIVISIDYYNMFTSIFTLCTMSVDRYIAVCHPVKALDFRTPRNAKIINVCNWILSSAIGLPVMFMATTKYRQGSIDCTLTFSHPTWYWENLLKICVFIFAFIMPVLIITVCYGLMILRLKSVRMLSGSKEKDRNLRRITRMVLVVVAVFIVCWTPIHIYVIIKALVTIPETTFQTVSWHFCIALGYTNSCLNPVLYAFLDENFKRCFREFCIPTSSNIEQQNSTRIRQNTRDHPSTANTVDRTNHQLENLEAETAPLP
T1 sequence (P41145 whole entry, looked up): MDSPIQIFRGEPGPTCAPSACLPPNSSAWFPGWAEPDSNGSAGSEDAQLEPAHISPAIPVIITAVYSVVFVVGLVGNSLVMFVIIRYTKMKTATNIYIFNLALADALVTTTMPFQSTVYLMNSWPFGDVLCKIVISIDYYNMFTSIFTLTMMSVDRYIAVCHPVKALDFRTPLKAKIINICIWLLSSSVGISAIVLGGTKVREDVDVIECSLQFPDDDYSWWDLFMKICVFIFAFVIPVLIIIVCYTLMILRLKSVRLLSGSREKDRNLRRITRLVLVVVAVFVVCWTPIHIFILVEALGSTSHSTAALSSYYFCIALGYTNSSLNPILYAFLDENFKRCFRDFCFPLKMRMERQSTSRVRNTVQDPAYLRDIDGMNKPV

[9] = biological target: Kappa-type opioid receptor (Cavia porcellus, UniProt P41144); test: The binding affinity on kappa-opioid receptor using [3H]- U-69,593 as radioligand
Kappa-type opioid receptor, sequence (P41144 whole entry): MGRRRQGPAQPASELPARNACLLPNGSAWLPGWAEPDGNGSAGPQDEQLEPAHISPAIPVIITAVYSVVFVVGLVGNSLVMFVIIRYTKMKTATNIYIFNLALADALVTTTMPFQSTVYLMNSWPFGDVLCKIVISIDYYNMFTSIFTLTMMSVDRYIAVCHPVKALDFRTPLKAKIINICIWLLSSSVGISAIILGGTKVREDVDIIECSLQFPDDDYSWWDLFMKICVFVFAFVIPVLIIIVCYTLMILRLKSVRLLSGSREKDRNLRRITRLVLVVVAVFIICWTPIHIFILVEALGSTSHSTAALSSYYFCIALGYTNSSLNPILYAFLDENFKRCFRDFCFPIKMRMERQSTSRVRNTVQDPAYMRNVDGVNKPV
In short: (§8)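 Competition binding in guinea pig brain membranes against selective tritiated radioligands. Displacement of [3H]U69593 at kappa, [3H]DAMGO at mu, [3H]DPDPE at delta sites.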

[10] = biological target: Mu-type opioid receptor (Cavia porcellus, UniProt P97266); test: The binding affinity against mu-opioid receptor using [3H]- DAMGO as radioligand; in short: as §8
Mu-type opioid receptor, sequence (P97266 whole entry): as the sequence (P97266 whole entry) above

[11] = biological target: Opioid receptors; delta & kappa (Homo sapiens) (UniProt P41145+P41143); test: as §6; assay type: protein assay
Opioid receptors; delta & kappa (Homo sapiens), sequence (P41143 whole entry, looked up): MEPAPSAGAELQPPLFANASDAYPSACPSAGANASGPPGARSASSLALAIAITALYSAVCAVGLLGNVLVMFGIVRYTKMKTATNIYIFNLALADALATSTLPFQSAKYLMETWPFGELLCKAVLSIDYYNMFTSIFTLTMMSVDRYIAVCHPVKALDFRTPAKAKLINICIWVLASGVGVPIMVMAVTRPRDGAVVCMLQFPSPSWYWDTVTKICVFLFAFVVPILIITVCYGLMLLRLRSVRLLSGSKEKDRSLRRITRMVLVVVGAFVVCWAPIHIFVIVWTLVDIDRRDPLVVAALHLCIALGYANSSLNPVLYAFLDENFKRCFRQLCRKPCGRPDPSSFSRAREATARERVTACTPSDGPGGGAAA
Opioid receptors; delta & kappa (Homo sapiens), sequence (P41145 whole entry, looked up): as the sequence (P41145 whole entry, looked up) above

[12] = system: Opioid receptors; delta & kappa; test: Selectivity ratio of delta opioid receptor to that of kappa opioid receptor; assay type: protein assay
[13] = biological target: T1, Opioid receptors; mu & kappa (Homo sapiens); test: as §3; assay type: protein assay
[14] = as §4; assay type: functional; in short: as §2
[15] = as §5; assay type: functional; in short: as §2
[16] = as §7; assay type: functional; in short: as §2

Kappa-type opioid receptor (Cavia porcellus), sequence (P41144 whole entry): as the sequence (P41144 whole entry) above

| Structure (SMILES) | Ke [1] [nM] | Ratio [2] | Ratio [3] | Ratio [4] | Ratio [5] | Ratio [6] | Ke [7] [nM] | Ratio [8] | Ki [9] [nM] | Ki [10] [nM] | Ratio [11] | Ratio [12] | Ratio [13] | Ratio [14] | Ratio [15] | Ratio [16] |
| --- | --- | --- | --- | --- | --- | --- | --- | --- | --- | --- | --- | --- | --- | --- | --- | --- |
| Oc1ccc2c3c1O[C@H]1c4[nH]c5c(c4C[C@@]4(O)[C@@H](C2)NCC[C@]314)C[C@@]1(O)[C@H]2Cc3ccc(O)c4c3[C@@]1(CCN2CC1CC1)[C@H]5O4 | 2.5 | 22 | 1.9 | 8.5 | 4.8 | 41 |  |  |  |  |  |  |  |  |  |  |
| Oc1ccc2c3c1O[C@H]1c4[nH]c5c(c4C[C@@]4(O)[C@@H](C2)N(CC2CC2)CC[C@]314)C[C@@]1(O)[C@H]2Cc3ccc(O)c4c3[C@@]1(CCN2CC1CC1)[C@H]5O4 |  |  |  |  |  |  | 0.55 |  |  |  |  |  |  |  |  |  |
| CCCCCN1CC[C@]23c4c5ccc(O)c4O[C@H]2c2[nH]c4c(c2C[C@@]3(O)[C@H]1C5)C[C@@]1(O)[C@H]2Cc3ccc(O)c5c3[C@@]1(CCN2CC1CC1)[C@H]4O5 | 3.8 | 8.7 | 3.1 | 3.1 | 8.7 | 27 |  |  |  |  |  |  |  |  |  |  |
| N=C(N)NCCN1CC[C@]23c4c5ccc(O)c4O[C@H]2c2[nH]c4c(c2C[C@@]3(O)[C@H]1C5)C[C@@]1(O)[C@H]2Cc3ccc(O)c5c3C1(CCN2CC1CC1)[C@H]4O5 |  |  |  |  |  |  | 3.8 | 85 | 0.59 | 50 | 27 | 63 | 15 | 1.7 | 1 | 27 |
| NCCN1CC[C@]23c4c5ccc(O)c4O[C@H]2c2[nH]c4c(c2C[C@@]3(O)[C@H]1C5)C[C@@]1(O)[C@H]2Cc3ccc(O)c5c3[C@@]1(CCN2CC1CC1)[C@H]4O5 |  |  |  |  |  |  | 5.1 | 14 | 3.4 | 46 | 10 | 41 | 12.5 | 1.6 | 1.9 | 20 |
| Oc1ccc2c3c1O[C@H]1c4[nH]c5c(c4C[C@@]4(O)[C@@H](C2)N(CCc2ccccc2)CC[C@]314)C[C@@]1(O)[C@H]2Cc3ccc(O)c4c3[C@@]1(CCN2CC1CC1)[C@H]5O4 | 2.4 | 24 | 1.8 | 2.4 | 181 | 44 |  |  |  |  |  |  |  |  |  |  |
| CCCCN1CC[C@]23c4c5ccc(O)c4O[C@H]2c2[nH]c4c(c2C[C@@]3(O)[C@H]1C5)C[C@@]1(O)[C@H]2Cc3ccc(O)c5c3[C@@]1(CCN2CC1CC1)[C@H]4O5 |  |  |  |  |  |  | 1.7 | 1820 | 0.04 | 73 |  |  |  | 1.8 | 1.9 | 61 |
| CCN1CC[C@]23c4c5ccc(O)c4O[C@H]2c2[nH]c4c(c2C[C@@]3(O)[C@H]1C5)C[C@@]1(O)[C@H]2Cc3ccc(O)c5c3[C@@]1(CCN2CC1CC1)[C@H]4O5 | 4.7 | 14 | 1.6 | 6.3 | 3.5 | 22 |  |  |  |  |  |  |  |  |  |  |
| O=C(NCCN1CC[C@]23c4c5ccc(O)c4O[C@H]2c2[nH]c4c(c2C[C@@]3(O)C1=C5)C[C@@]1(O)[C@H]2Cc3ccc(O)c5c3[C@@]1(CCN2CC1CC1)[C@H]4O5)OCc1ccccc1 |  |  |  |  |  |  | 4 | 194 |  |  | 5.7 | 325 | 5.7 | 4.5 |  | 26 |
| NCC(=O)NCC(=O)N1CC[C@]23c4c5ccc(O)c4O[C@H]2c2[nH]c4c(c2C[C@@]3(O)[C@H]1C5)C[C@@]1(O)[C@H]2Cc3ccc(O)c5c3[C@@]1(CCN2CC1CC1)[C@H]4O5 |  |  |  |  |  |  | 11.7 | 3 | 21 | 66 |  | > 15 | 4.8 | 2 | 0.67 | 9.6 |
| NCC(=O)N1CC[C@]23c4c5ccc(O)c4O[C@H]2c2[nH]c4c(c2C[C@@]3(O)[C@H]1C5)C[C@@]1(O)[C@H]2Cc3ccc(O)c5c3[C@@]1(CCN2CC1CC1)[C@H]4O5 | 9.3 | 8.4 | 1.4 | 2.2 | 5.4 | 11.8 |  |  |  |  |  |  |  |  |  |  |
| CC(=O)N1CC[C@]23c4c5ccc(O)c4O[C@H]2c2[nH]c4c(c2C[C@@]3(O)[C@H]1C5)C[C@@]1(O)[C@H]2Cc3ccc(O)c5c3[C@@]1(CCN2CC1CC1)[C@H]4O5 | 30.3 | 2.4 | 1.8 | 2.8 | 1.5 | 4.3 |  |  |  |  |  |  |  |  |  |  |
